Columns and labels:
[1] = target: T1, 5-hydroxytryptamine receptor 1A (Homo sapiens) (UniProt P08908); assay: The binding affinity was evaluated on cloned human 5-hydroxytryptamine 1A receptor expressed in HeLa cells by using DPAT as radioligand.; format: cell-based
T1 sequence (whole entry): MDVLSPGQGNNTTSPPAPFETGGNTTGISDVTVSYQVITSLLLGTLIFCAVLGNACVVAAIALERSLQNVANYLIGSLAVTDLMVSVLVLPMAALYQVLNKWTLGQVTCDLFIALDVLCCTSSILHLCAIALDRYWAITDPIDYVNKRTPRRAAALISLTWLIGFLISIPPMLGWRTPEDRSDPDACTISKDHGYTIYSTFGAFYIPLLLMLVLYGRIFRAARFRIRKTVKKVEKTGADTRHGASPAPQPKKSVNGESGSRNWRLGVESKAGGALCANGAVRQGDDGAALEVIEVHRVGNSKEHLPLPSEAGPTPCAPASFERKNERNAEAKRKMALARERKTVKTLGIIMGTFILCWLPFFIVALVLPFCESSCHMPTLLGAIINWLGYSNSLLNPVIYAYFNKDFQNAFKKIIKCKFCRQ
How it was run: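 Membranes from HeLa cells stably expressing human 5-HT1A, in 50 mM Tris-HCl pH 7.4, 2.5 mM MgCl2, 10 μM pargyline. Nonspecific binding with 10 μM 5-HT. Filtration. Ki by Cheng-Prusoff. 2–3 experiments in triplicate.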

[2] = target: T2, Alpha-1A adrenergic receptor (Homo sapiens) (UniProt P35348); assay: The binding affinity was evaluated on cloned human alpha-1A adrenergic receptor expressed in chinese hamster ovary(CHO) cells by using [3H]prazosin as radioligand.; format: cell-based
T2 sequence (whole entry): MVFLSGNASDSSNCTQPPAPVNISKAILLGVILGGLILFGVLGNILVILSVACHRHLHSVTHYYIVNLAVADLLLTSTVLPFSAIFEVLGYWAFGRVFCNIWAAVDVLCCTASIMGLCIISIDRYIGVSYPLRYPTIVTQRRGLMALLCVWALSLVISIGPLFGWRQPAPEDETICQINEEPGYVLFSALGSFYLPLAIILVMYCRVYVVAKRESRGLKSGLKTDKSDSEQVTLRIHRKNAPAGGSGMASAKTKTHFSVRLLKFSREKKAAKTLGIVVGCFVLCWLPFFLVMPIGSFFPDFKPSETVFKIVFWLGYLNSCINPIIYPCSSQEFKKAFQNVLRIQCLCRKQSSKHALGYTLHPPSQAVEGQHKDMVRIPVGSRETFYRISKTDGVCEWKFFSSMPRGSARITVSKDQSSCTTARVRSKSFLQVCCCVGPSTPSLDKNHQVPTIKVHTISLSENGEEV
How it was run: (§1)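 Membranes (30 μg protein) from CHO cells stably expressing each human α1 subtype, in 50 mM Tris-HCl pH 7.4. Incubated with 0.1–0.4 nM [3H]prazosin for 30 min at 25 °C, competitor 1 pM–10 μM. Nonspecific binding with 10 μM phentolamine. Ki by Cheng-Prusoff. 2–3 experiments in triplicate.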

[3] = target: 5-hydroxytryptamine receptor 2A (Rattus norvegicus) (UniProt P14842); assay: The binding affinity was evaluated on 5-hydroxytryptamine 2A receptor expressed in rat cortex by using [3H]ketanserin as radioligand.
5-hydroxytryptamine receptor 2A (Rattus norvegicus), sequence (P14842 whole entry): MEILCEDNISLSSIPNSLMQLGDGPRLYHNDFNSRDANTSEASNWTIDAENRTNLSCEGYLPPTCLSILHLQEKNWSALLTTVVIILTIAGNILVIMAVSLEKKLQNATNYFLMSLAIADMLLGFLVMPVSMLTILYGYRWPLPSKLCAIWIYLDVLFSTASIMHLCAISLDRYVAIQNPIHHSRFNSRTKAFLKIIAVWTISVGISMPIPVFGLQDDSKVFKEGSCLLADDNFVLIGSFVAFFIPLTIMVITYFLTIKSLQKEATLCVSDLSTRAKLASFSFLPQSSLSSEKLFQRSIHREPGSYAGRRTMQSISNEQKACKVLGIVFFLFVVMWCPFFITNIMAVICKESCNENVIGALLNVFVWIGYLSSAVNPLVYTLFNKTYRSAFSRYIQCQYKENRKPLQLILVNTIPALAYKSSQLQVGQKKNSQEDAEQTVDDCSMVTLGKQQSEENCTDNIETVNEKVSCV
How it was run: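 Rat cerebral cortex membranes in Tris-HCl pH 7.4 with 10 μM pargyline and 0.1% ascorbic acid. Incubated 20 min at 37 °C with 0.7–1.3 nM [3H]ketanserin. Nonspecific binding with 2 μM ketanserin. Filtration and scintillation counting. Ki by Cheng-Prusoff. 2–3 experiments in triplicate.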

[4] = target: D(2) dopamine receptor (Rattus norvegicus) (UniProt P61169); assay: The binding affinity was evaluated on Dopamine receptor D2 expressed in rat striatum by using [3H]spiperone as radioligand; format: tissue-based
D(2) dopamine receptor (Rattus norvegicus), sequence (P61169 whole entry): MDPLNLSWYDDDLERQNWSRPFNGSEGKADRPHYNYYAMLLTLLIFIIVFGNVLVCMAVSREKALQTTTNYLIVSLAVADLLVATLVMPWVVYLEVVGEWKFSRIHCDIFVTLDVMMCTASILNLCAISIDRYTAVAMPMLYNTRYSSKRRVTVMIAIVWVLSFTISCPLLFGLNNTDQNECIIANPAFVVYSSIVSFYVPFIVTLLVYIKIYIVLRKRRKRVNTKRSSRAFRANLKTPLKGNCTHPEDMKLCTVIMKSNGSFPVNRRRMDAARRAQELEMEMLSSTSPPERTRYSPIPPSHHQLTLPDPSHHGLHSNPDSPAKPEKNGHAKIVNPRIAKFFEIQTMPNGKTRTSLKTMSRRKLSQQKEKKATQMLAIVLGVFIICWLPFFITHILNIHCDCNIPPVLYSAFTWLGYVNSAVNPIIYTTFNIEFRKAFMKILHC
How it was run: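 Rat striatum membranes in Tris-HCl with 10 μM pargyline, 0.1% ascorbic acid, 120 mM NaCl, 5 mM KCl, 2 mM CaCl2, 1 mM MgCl2. Incubated 15 min at 37 °C with 0.2–0.6 nM [3H]spiperone. Nonspecific binding with 1 μM (+)-butaclamol. Ki by Cheng-Prusoff. 2–3 experiments in triplicate.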

[5] = target: T3, Alpha-1D adrenergic receptor (Homo sapiens) (UniProt P25100); assay: The binding affinity was evaluated on cloned human alpha-1D adrenergic receptor expressed in chinese hamster ovary(CHO) cells by using [3H]prazosin as radioligand.; format: cell-based; how it was run: as §1
T3 sequence (whole entry): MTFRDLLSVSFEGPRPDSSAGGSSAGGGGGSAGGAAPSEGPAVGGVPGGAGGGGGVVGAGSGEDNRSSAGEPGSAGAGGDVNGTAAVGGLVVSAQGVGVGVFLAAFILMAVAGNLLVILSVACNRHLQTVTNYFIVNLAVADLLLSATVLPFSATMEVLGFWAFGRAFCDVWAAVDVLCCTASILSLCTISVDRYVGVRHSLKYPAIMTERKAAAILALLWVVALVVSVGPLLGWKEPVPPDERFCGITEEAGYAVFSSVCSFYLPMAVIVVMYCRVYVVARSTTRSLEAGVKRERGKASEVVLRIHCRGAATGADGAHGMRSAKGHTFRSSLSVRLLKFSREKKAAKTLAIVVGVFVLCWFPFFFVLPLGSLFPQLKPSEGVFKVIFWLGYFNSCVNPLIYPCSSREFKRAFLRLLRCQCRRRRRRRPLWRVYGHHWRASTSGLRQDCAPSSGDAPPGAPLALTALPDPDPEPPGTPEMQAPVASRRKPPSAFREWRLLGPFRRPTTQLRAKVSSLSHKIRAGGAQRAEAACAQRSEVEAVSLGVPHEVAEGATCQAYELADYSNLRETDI

[6] = target: T4, Alpha-1B adrenergic receptor (Homo sapiens) (UniProt P35368); assay: The binding affinity was evaluated on cloned human alpha-1B adrenergic receptor expressed in chinese hamster ovary(CHO) cells by using [3H]prazosin as radioligand.; format: cell-based; how it was run: as §1
T4 sequence (whole entry): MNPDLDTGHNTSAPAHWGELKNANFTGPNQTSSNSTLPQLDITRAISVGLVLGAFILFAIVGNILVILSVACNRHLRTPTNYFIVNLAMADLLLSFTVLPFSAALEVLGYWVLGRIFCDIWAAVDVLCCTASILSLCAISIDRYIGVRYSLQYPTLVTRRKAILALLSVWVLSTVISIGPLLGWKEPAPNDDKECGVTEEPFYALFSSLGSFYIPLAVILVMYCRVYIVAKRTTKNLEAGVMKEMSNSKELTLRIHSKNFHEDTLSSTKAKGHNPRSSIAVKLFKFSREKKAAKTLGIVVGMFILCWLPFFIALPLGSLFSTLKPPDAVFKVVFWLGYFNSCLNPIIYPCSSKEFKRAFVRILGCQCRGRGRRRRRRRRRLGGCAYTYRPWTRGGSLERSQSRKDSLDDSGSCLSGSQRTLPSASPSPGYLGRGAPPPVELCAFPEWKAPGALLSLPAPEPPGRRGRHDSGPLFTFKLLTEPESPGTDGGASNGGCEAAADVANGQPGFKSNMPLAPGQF

[7] = target: Adrenergic receptor alpha-2 (Rattus norvegicus) (UniProt P22086+P19328+P22909); assay: The binding affinity was evaluated on alpha-2 adrenergic receptor expressed in rat cortex by using [3H]rauwolscine as radioligand.
How it was run: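 Male Sprague-Dawley rat cerebral cortex membranes, washed in Tris-HCl pH 7.4 and held in buffer with 10 μM pargiline and 0.1% ascorbic acid. Incubated 30 min at 25 °C with 0.5-1.5 nM [3H]rauwolscine; nonspecific binding with 10 μM phentolamine. Filtration, scintillation counting. Ki from Cheng-Prusoff; 2-3 experiments in triplicate.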

[8] = target: T5, Alpha-1D adrenergic receptor (Rattus norvegicus) (UniProt P23944); assay: Antagonist affinity was expressed as apparent pKb at Alpha-1D adrenergic receptor on isolated rat thoracic aorta (Alpha-1D); format: functional, tissue-based
T5 sequence (whole entry): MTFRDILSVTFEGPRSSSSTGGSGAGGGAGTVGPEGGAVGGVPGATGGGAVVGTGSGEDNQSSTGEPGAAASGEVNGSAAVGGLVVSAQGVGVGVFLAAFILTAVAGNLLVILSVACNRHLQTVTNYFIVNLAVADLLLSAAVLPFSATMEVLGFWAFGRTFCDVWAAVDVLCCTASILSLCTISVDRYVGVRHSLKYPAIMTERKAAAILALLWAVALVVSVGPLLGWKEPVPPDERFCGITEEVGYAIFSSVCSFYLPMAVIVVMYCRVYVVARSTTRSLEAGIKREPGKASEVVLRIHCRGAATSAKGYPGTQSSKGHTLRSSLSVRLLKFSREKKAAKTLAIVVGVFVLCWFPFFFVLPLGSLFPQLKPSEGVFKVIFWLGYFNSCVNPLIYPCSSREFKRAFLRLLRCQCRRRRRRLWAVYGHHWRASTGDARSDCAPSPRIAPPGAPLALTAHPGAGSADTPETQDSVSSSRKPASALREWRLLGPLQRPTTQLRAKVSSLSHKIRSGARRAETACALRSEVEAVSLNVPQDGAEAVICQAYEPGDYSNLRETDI
How it was run: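 Helicoidal strips of rat thoracic aorta at 1 g tension, with 0.1 μM cocaine and 1 μM propranolol. After ≥1 h equilibration, cumulative (–)-noradrenaline curves at 30-min intervals; the third served as control. Antagonist equilibrated 30 min before the fourth curve. Apparent pKb from log(DR−1) − log[B], 2–3 antagonist concentrations, each tested four times.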

[9] = target: T6, Alpha-1A adrenergic receptor (Rattus norvegicus) (UniProt P43140); assay: Antagonist affinity was expressed as apparent pKb at Alpha-1A adrenergic receptor on isolated rat prostatic vas deferens (alpha1A).; format: functional, tissue-based
T6 sequence (whole entry): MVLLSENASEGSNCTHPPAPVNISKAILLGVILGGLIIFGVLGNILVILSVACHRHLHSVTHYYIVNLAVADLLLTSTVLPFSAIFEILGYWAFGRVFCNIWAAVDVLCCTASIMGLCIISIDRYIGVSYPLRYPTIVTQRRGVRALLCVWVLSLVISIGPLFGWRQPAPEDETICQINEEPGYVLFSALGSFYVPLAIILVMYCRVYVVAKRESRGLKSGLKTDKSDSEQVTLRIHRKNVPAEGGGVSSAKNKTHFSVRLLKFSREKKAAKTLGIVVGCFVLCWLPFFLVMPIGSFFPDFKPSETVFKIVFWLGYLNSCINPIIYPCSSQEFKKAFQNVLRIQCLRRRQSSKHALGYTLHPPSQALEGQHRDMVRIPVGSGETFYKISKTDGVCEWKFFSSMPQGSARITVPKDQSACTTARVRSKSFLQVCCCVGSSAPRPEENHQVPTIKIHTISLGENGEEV
How it was run: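 Rat prostatic vas deferens in Tyrode with 0.1 μM cocaine. Equilibrated 60 min, primed twice with 10 μM noradrenaline, then a control cumulative (–)-noradrenaline curve recorded isometrically. Antagonist equilibrated 30 min before a repeat curve. Apparent pKb = log(DR−1) − log[B], with DR as the ratio of agonist EC50 with/without antagonist. 2–3 antagonist concentrations, each tested four times.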

[10] = target: T4, Alpha-1B adrenergic receptor (Homo sapiens); assay: The binding affinity was evaluated on cloned human Alpha-1B adrenergic receptor expressed in chinese hamster ovary(CHO) cells by using [3H]prazosin as radioligand.; format: cell-based; how it was run: as §1
[11] = target: T2, Alpha-1A adrenergic receptor (Homo sapiens); assay: The binding affinity was evaluated on cloned human Alpha-1A adrenergic receptor expressed in chinese hamster ovary(CHO) cells by using [3H]prazosin as radioligand.; format: cell-based; how it was run: as §1
[12] = target: T3, Alpha-1D adrenergic receptor (Homo sapiens); assay: The binding affinity was evaluated on cloned human Alpha-1D adrenergic receptor expressed in chinese hamster ovary(CHO) cells by using [3H]-prazosin as radioligand.; format: cell-based; how it was run: as §1
[13] = target: T1, 5-hydroxytryptamine receptor 1A (Homo sapiens); assay: Agonist efficacy was evaluated as [35S]GTP binding on cloned human 5-hydroxytryptamine 1A receptor; format: functional
How it was run: (§2)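 HeLa membranes stably expressing human 5-HT1A, in 20 mM HEPES, 3 mM MgSO4, 120 mM NaCl (pH 7.4). Preincubated 20 min at 30 °C with 30 μM GDP and drug (100 μM–0.1 nM), then [35S]GTPγS (150–250 pM) added for a further 30 min at 30 °C. Nonspecific binding with 10 μM GTPγS. Filtration and scintillation counting. Stimulation is % above basal, with maximal 5-HT response = 100%. Emax and pD2 from curve fitting. Triplicate, 2–3 sessions.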

[14] = target: T1, 5-hydroxytryptamine receptor 1A (Homo sapiens); assay: Maximum […] was evaluated as ([35S]GTP binding on cloned human 5-hydroxytryptamine 1A receptor; format: functional; how it was run: as §2
[15] = target: T1, 5-hydroxytryptamine receptor 1A (Homo sapiens)
[16] = target: T1, 5-hydroxytryptamine receptor 1A (Homo sapiens); remark: listed apart in the source

COc1cccc(OC)c1OCCNCC1C(=O)c2ccccc2CC1c1ccccc1 (stereo not given)
pKi [1]: 6.83
pKi [2]: 8.06
pKi [3]: 6.63
pKi [4]: < 6
pKi [5]: 6.88
pKi [6]: 6.11
pKi [7]: 6.45

COc1cccc(OC)c1OCCNCC1Oc2ccccc2CC1c1ccccc1 (stereo in doubt; 6)
pKi [1]: 6.76
pKi [2]: 6.78
pKi [5]: 6.86
pKi [6]: 6.51

COc1cccc(OC)c1OCCNC[C@H]1Oc2ccccc2O[C@@H]1c1ccccc1
pKb [8]: 7.51
pKb [9]: 8.18

COc1cccc(OC)c1OCCNCC1C(=O)c2ccccc2SC1c1ccccc1 (stereo not given)
pKi [1]: 7.36
pKi [2]: 7.42
pKi [10]: < 6
pKi [5]: 6.37

COc1cccc(OC)c1OCCNCC1=Cc2ccccc2OC1c1ccccc1 (stereo not given)
pKi [1]: 8.08
pKi [10]: 6.84
pKi [11]: 7.14
pKi [12]: 6.95
pD2 [13]: 6.44
Max [14]: 40%

NCCc1c[nH]c2ccc(C(N)=O)cc12
pD2 [15]: 8.45

COc1cccc(OC)c1OCCNCC1COc2ccccc2O1 (stereo not given)
pKi [1]: 8.68
pKi [2]: 9.37
pKi [3]: 6
pKi [4]: 6.91
pKi [7]: 7.83

NCCc1c[nH]c2ccc(O)cc12
pD2 [16]: 7.3

— ChEMBL document CHEMBL1132324, “Structure-activity relationships in 1,4-benzodioxan-related compounds. 6. Role of the dioxane unit on selectivity for alpha(1)-adrenoreceptor subtypes” (J Med Chem, 1999)
